ChEMBL document CHEMBL1140516, “Dual-acting agents that possess reversing resistance and anticancer activities: Design, synthesis, MES-SA/Dx5 cell assay, and SAR of Benzyl 1,2,3,5,11,11a-hexahydro-3,3-dimethyl-1-oxo-6H-imidazo[3',4':1,2]pyridin[3,4-b]indol-2-substitutedacetates” (Bioorg Med Chem, 2007)

Test: Growth inhibition of doxorubicin-resistant human MES-SA/Dx5 cells after 48 hrs by MTT assay
Format: functional, cell-based
Conditions: MES-SA/Dx5, 48 h
Procedure, shortened: (§1)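 MES-SA or MES-SA/Dx5 cells in exponential growth were seeded at 1×10^5/mL in McCoy's 5A with 10% FCS, penicillin and streptomycin on poly-L-lysine-coated plates and held 4 h at 37 °C, 5% CO2. Doxorubicin was then added at final 0.04–10.00 µM (serial halving) for 48 h. Read-out was MTT, with dried formazan dissolved in DMSO and absorbance read. Survival% = (treated−blank)/(control−blank), and IC50 was taken from the survival–concentration plot.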

Q: For `COc1cccc2c1C(=O)c1c(O)c3c(c(O)c1C2=O)C[C@@](O)(C(=O)CO)C[C@@H]3O[C@H]1C[C@H](N)[C@H](O)[C@H](C)O1` [DOXORUBICIN], which IC50 is on record?
A: 1550 nM

Test: Growth inhibition of doxorubicin-resistant human MES-SA/Dx5 cells at 1.0 uM after 48 hrs by MTT assay
Format: functional
Conditions: MES-SA/Dx5, 48 h
Procedure, shortened: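 Exponential-phase MES-SA/Dx5 cells were seeded at 1×10^5/mL in McCoy's 5A with 10% FCS and penicillin/streptomycin on poly-L-lysine-coated wells and preincubated 4 h at 37 °C under 5% CO2. Compound was added in medium as a 1 µmol/L solution and cells were grown 48 h. In the MTT read-out, DMSO-dissolved formazan absorbance was measured. Inhibition% = 1 − (drug−blank)/(control−blank), with untreated cells as control and a cell-free blank.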

Q: For `CC1(C)N2Cc3[nH]c4ccccc4c3C[C@H]2C(=O)N1[C@@H](CC(=O)OCc1ccccc1)C(=O)OCc1ccccc1`, which inhibition at 1 µM is on record?
A: 31.2%

Q: For `CC1(C)N2Cc3[nH]c4ccccc4c3C[C@H]2C(=O)N1[C@@H](CC(N)=O)C(=O)OCc1ccccc1`, which inhibition at 1 µM is on record?
A: 0%

Q: For `CC1(C)N2Cc3[nH]c4ccccc4c3C[C@H]2C(=O)N1[C@@H](CCC(N)=O)C(=O)OCc1ccccc1`, which inhibition at 1 µM is on record?
A: 0%

Q: With `CC1(C)N2Cc3[nH]c4ccccc4c3C[C@H]2C(=O)N1[C@@H](Cc1ccccc1)C(=O)OCc1ccccc1` as the molecule, how does the inhibition at 1 µM read?
A: 31.2%

Q: Which inhibition at 1 µM does the source give for `CC(C)C[C@@H](C(=O)OCc1ccccc1)N1C(=O)[C@@H]2Cc3c([nH]c4ccccc34)CN2C1(C)C` here?
A: 38.9%

Q: Which inhibition at 1 µM does the source give for `C[C@@H](C(=O)OCc1ccccc1)N1C(=O)[C@@H]2Cc3c([nH]c4ccccc34)CN2C1(C)C` here?
A: 0%

Q: Which inhibition at 1 µM does the source give for `CC(C)[C@@H](C(=O)OCc1ccccc1)N1C(=O)[C@@H]2Cc3c([nH]c4ccccc34)CN2C1(C)C` here?
A: 0%

Q: For `CC1(C)N2Cc3[nH]c4ccccc4c3C[C@H]2C(=O)N1[C@@H](COCc1ccccc1)C(=O)OCc1ccccc1`, which inhibition at 1 µM is on record?
A: 0%

Q: Which inhibition at 1 µM does the source give for `CC1(C)N2Cc3[nH]c4ccccc4c3C[C@H]2C(=O)N1[C@@H](Cc1ccc(O)cc1)C(=O)OCc1ccccc1` here?
A: 0%

Q: With `CC1(C)N(CC(=O)OCc2ccccc2)C(=O)[C@@H]2Cc3c([nH]c4ccccc34)CN21` as the molecule, how does the inhibition at 1 µM read?
A: 0%

Q: For `CC1(C)N2Cc3[nH]c4ccccc4c3C[C@H]2C(=O)N1[C@@H](Cc1c[nH]c2ccccc12)C(=O)OCc1ccccc1`, which inhibition at 1 µM is on record?
A: 0%

Q: For `CC1(C)N2Cc3[nH]c4ccccc4c3C[C@H]2C(=O)N1[C@@H](CCC(=O)OCc1ccccc1)C(=O)OCc1ccccc1`, which inhibition at 1 µM is on record?
A: 13.4%

Q: Which inhibition at 1 µM does the source give for `CC1(C)N2Cc3[nH]c4ccccc4c3C[C@H]2C(=O)N1[C@@H](CCCCNC(=O)OCc1ccccc1)C(=O)OCc1ccccc1` here?
A: 0%

Q: Which inhibition at 1 µM does the source give for `CCC(C)[C@@H](C(=O)OCc1ccccc1)N1C(=O)[C@@H]2Cc3c([nH]c4ccccc34)CN2C1(C)C` (stereo partly specified) here?
A: 0%

Test: Growth inhibition of doxorubicin-sensitive human MES-SA cells after 48 hrs by MTT assay
Format: functional, cell-based
Conditions: not given
Procedure, shortened: as §1

Q: With `COc1cccc2c1C(=O)c1c(O)c3c(c(O)c1C2=O)C[C@@](O)(C(=O)CO)C[C@@H]3O[C@H]1C[C@H](N)[C@H](O)[C@H](C)O1` [DOXORUBICIN] as the molecule, how does the IC50 read?
A: 347 nM
